Data taken from PubChem BioAssay AID2655 (Broad Institute, 2010).

Test system: human platelets, SFLLRN-induced actin polymerization, FITC-phalloidin flow
Test: inhibition of SFLLRN-induced platelet actin polymerization, late-stage follow-up, selectivity assay for platelet granule secretion inhibitor project, cell-based, FITC-phalloidin flow cytometry, human platelets (AID 2655)
Conditions: at 10 µM; hits give high values
Summary of the method: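 Material: Gel-filtered platelets. Probe or stimulus: SFLLRN at 5 µM, or no SFLLRN. Compound dosing: single 10 µM compound dose, 0.3% DMSO vehicle. Timing: compound 20 min and SFLLRN 15 min, both 37 °C. Detection: FITC-phalloidin flow cytometry in fixed, permeabilized platelets. Control set: DMSO vehicle.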

SMILES	inhibition [%]
CCCC(=O)Nc1cccc(NC(=O)c2ccccc2Br)c1	80.4
O=C(Nc1cccc(NC(=O)c2ccccc2Cl)c1)c1ccco1	71.4
